Screens deposited in PubChem by several laboratories.
NPY-Y1 PAM-ag: potentiates or activates human NPY-Y1 receptor; AID 1304; P25929; NPY-Y1 expressing cells, potentiator/agonist activation; activation, % at 3.6 µM; 220,000 compounds, 0.37% hits; in the data active = activation above about 33%, passing the limit was not always enough;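 also: cells stimulated with NPY at EC10 then isoproterenol at EC100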
WT yeast gro inh: growth inhibition of WT yeast, mitochondrial fusion screen; mitochondrial fusion phenotypic screen, WT strain; inhibition, % at 10 µM; 190,000 compounds, 2.1% hits; AID 1362; in the data active = inhibition above about 58%; tested in S. cerevisiae
NPY-Y1 antag: antagonists of human neuropeptide Y receptor Y1 | HEK293-CNG Y1 cells, membrane potential fluorescence; NPY at EC95, then isoproterenol | inhibition, % at 3.6 µM | 200,000 compounds, 1% hits | P25929;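 active = inhibition above the campaign mean inhibition of all tested compounds plus 3 SD, cut at about 20% in these data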
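Material: HEK293 Y1/CNG channel cell line | Also added: NPY (25 nM), isoproterenol (1 µM), Ro 20-1724 (25 µM) | Compound: One concentration, 3.6 µM, in 0.4% DMSO | Schedule: 3 h dye uptake, 1 h room-temperature compound, 45 min post-isoproterenol | Signal: Membrane-potential fluorescent dye readout | Read-out: % inhibition of NPY effect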
RAM network inh: inhibitors of the yeast RAM network. S. cerevisiae dse1pr::URA3 reporter, 5-FOA growth OD615, 2 d; analog-sensitive cbk1-as2 kinase mutant strain. inhibition, % at 50 µM. 190,000 compounds, 1.8% hits;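 active = inhibition above a set limit, 3 SD over mean compound inhibition, cut at about 8.4% in these data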;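 also: inhibition rescues growth on 5-FOA so higher OD means more RAM inhibition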
NPY2 pot ag: human NPY-Y2 potentiation or agonism, primary screen | activation, % at 3.6 µM | cells expressing NPY-Y2, potentiator/agonist read-out | P49146 | 220,000 compounds, 0.45% hits | AID 1359; in the data active = activation above about 27%;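 also: cells stimulated with NPY near EC25 plus isoproterenol at EC100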
Target sequence (P49146 whole entry, looked up): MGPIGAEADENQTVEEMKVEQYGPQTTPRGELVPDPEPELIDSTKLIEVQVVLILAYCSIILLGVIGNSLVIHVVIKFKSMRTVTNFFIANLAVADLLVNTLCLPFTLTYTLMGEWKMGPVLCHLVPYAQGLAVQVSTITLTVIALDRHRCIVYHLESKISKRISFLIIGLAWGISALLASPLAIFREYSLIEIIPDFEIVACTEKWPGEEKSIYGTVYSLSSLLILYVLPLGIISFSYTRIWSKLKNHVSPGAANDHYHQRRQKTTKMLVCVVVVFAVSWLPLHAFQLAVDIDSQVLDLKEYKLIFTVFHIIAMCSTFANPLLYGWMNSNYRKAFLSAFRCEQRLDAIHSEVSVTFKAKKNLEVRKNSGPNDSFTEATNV
NPY-Y2 antag: NPY-Y2 (human) receptor antagonism | P49146 | NPY-Y2 expressing cells, antagonist mode | inhibition, % at 2.7 µM | 140,000 compounds, 0.99% hits | AID 793; in the data active = inhibition above about 17%
RAM 5-FOA: RAM network inhibitors in efflux-deficient yeast | shares compounds with RAM network inh | S. cerevisiae efflux-deficient reporter strain, 5-FOA growth OD615, 2 days | max inhibition, % | 1,200 tested, under 10 active; call rule not given here
Each line names hits and unclear results; the compound was inactive in the other large screens (follow-up assays come after a bar, where shown). Most compounds without a hit are left out; they make up all but 4.9% or so of the library.

CC1=NN(c2nc(-c3ccc(C)cc3)cs2)C(=O)C1N=Nc1ccc(C(N)=O)cc1 (configuration not stated)	RAM network inh 12 (no result: NPY-Y2 antag) | RAM 5-FOA inactive
CCOc1ccc2nc(SCC(=O)N3CCN(C(=O)c4ccco4)CC3)sc2c1	none
COc1ccc(CC(=O)O/N=C(\N)c2ccccn2)cc1	none (no result: WT yeast gro inh, NPY-Y1 antag, RAM network inh, NPY-Y2 antag)
CC1CN(S(=O)(=O)c2ccc(C(=O)NCCCn3ccnc3)cc2)CC(C)O1 (configuration not stated)	none (no result: NPY-Y2 antag)
COc1cc2c(=O)n(Cc3ccco3)c(=O)n(CC(=O)c3ccc(Br)cc3)c2cc1OC	RAM network inh 12 | RAM 5-FOA inactive
COc1ccc(N2CCN(C(=O)c3ccc(C)cc3)CC2)c([N+](=O)[O-])c1	none
CCOC(=O)C1=C(O)/C(=C/c2cc(OC)c(O)c(OC)c2)SC1=Nc1ccc(OC)cc1	RAM network inh 16 | RAM 5-FOA inactive
O=CN1CCC(=O)N(Cc2ccccc2)c2ccccc21	none
Cc1cc(OCC(=O)NC(C)(C)C)ccc1Cl	none
COc1cccc(C(=O)CN2CCC(NC(=O)NC3CCCCC3)CC2)c1	none
COc1cc(NC(=O)COC(=O)Cc2ccc(-c3ccccc3)cc2)cc(OC)c1	RAM network inh 17 | RAM 5-FOA inactive
COc1ccccc1-n1nnnc1SCC(=O)Nc1cc(C)on1	none (no result: WT yeast gro inh)
O=[N+]([O-])c1c(NCCO)cc(N2CCC3(CC2)OCCO3)c2nonc12	none
CCCCCCNC(=O)c1cc(-c2ccco2)nc2ccccc12	NPY-Y1 antag 57, RAM network inh 13, NPY-Y2 antag 66 | RAM 5-FOA inactive
CCOC(=O)Cn1c(=NC(=O)CN2C(=O)CCC2=O)sc2cc(S(N)(=O)=O)ccc21	none
O=C(Nc1ccc(Cl)cc1)Nc1nnc(Cc2ccc([N+](=O)[O-])cc2)s1	none
Cc1cccc(NC2=Nc3ccccc3N3C2=Nc2c(c(C)nn2-c2ccccc2)C3c2ccc(O)c(O)c2)c1 (configuration not stated)	RAM network inh 12 | RAM 5-FOA inactive
O=C(Nc1nnc(COc2ccc(F)cc2)s1)c1cccs1	none
N#Cc1nc(COc2ccccc2)oc1N1CCN(c2cccc(Cl)c2)CC1	RAM network inh 12 | RAM 5-FOA inactive
CC(C)COc1ccc(S(=O)(=O)NNC(=O)c2cc3ccccc3o2)cc1	none
COc1ccc(N(CC(=O)Nc2cccc(SC)c2)S(C)(=O)=O)cc1Cl	none
CCOC(=O)c1cc2c(s1)-c1ccccc1CC2	none
CCCCOc1ccccc1NC(=O)c1scc2c1OCCO2	RAM network inh 13 (no result: NPY-Y2 antag) | RAM 5-FOA inactive
O=C(O)c1csc(-c2cccs2)n1	none (no result: NPY-Y2 antag)
COc1ccc(OC)c(NC(=O)C(Sc2ccccc2)c2ccccc2)c1 (configuration not stated)	RAM network inh 14 | RAM 5-FOA inactive
O=C(CCC(=O)OCCCC(F)(F)C(F)(F)F)Nc1ccc(Cl)cc1Cl	RAM network inh 29 | RAM 5-FOA inactive
CC(=O)c1ccc(Oc2ccc(C(=O)c3ccc(C)c(C)c3)cc2[N+](=O)[O-])cc1	none
O=C(NC1CCCC1)C(c1ccsc1)N(C(=O)Cc1cccs1)c1ccccc1 (configuration not stated)	none
COc1cccc(-c2nc(=S)c3c(n2Cc2ccco2)CCCC3)c1	RAM network inh 14 | RAM 5-FOA inactive
Cc1cc(C)cc(NC(=O)N2CCN(Cc3ccc4c(c3)OCO4)CC2)c1	none (no result: WT yeast gro inh, NPY-Y1 antag, RAM network inh, NPY-Y2 antag)
N#Cc1cc(-c2ccc(Cl)cc2)cnc1Sc1ccc(F)cc1	RAM network inh 12 | RAM 5-FOA inactive
CC(C)(C)NC(=O)C1CCN(S(=O)(=O)c2cccc(C(F)(F)F)c2)CC1	none (no result: NPY-Y2 antag)
CC(C)c1ccc(/C=C(\c2nc3ccccc3[nH]2)S(=O)(=O)c2ccccc2)cc1	RAM network inh 19 | RAM 5-FOA inactive
CC(=O)NCCc1nc2ccccc2n1CCOc1ccc(C)cc1	none (no result: WT yeast gro inh, NPY-Y1 antag, RAM network inh, NPY-Y2 antag)
Cc1ccc(C)c(N2CCN(C(=O)c3ccc(Cn4c(=S)[nH]c5ccc(N6CCOCC6)cc5c4=O)cc3)CC2)c1	RAM network inh 13 (no result: NPY-Y2 antag) | RAM 5-FOA inactive
COc1ccc(OC)c(NC(=O)COC(=O)Cc2ccc(-c3ccccc3)cc2)c1	RAM network inh 14 | RAM 5-FOA inactive
